# Measured values from ChEMBL document CHEMBL3046055, “Synthesis and herbicidal activity of novel N-(2,2,2)-trifluoroethylpyrazole derivatives” (J Agric Food Chem, 2010).
# Columns and labels:
# [1] = system: Digitaria sanguinalis; assay: Herbicidal activity against Digitaria sanguinalis (hairy crabgrass) assessed as inhibition of fresh weed plant weights at 150 g ai/ha using pre-emergence treatment protocol under greenhouse conditions relative to untreated control; assay type: functional
# Procedure, shortened: (§1)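 Pre-emergence test in plastic pots kept in a greenhouse at 22-25 °C. Fresh weight of aerial plant parts was measured 20 days later, and percent inhibition calculated relative to water-sprayed controls. Metolachlor served as the positive control. Three replicates were run per concentration.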
# [2] = system: Convolvulus arvensis; assay: Herbicidal activity against Convolvulus arvensis assessed as inhibition of fresh weed plant weights at 300 g ai/ha using pre-emergence treatment protocol under field trials conditions measured 30 days post soil treatment relative to untreated control; assay type: functional; details: 720 h
# Procedure, shortened: (§2)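 Field pre-emergence trial. Treatments were applied to the soil surface within 24 h after maize planting, at 300, 400, 600 and 800 g a.i. ha^-1. Fresh weight of aerial plant parts was measured 30 days later, and percent inhibition calculated relative to the water-sprayed control.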
# [3] = system: Digitaria sanguinalis; assay: Herbicidal activity against Digitaria sanguinalis (hairy crabgrass) assessed as inhibition of fresh weed plant weights at 800 g ai/ha using pre-emergence treatment protocol under field trials conditions measured 30 days post soil treatment relative to untreated control; assay type: functional; details: 720 h; procedure, shortened: as §2
# [4] = system: Brassica rapa subsp. oleifera; assay: Toxicity against Brassica rapa subsp. oleifera var. JING GUAN 1 assessed as inhibition of fresh weed plant weights at 300 g ai/ha using pre-emergence treatment protocol under greenhouse conditions relative to untreated control; assay type: organism-based; details: in vivo, other; procedure, shortened: as §1
# [5] = system: Zea mays; assay: Toxicity against Zea mays var. SHEN DAN 17 (maize) assessed induction of crop injury at 400 g ai/ha using pre-emergence treatment protocol under field trials conditions measured 30 days post soil treatment; assay type: organism-based; details: in vivo, other, 720 h
# Procedure, shortened: (§3)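 Pre-emergence application to soil surface within 24 h after maize planting, at 300, 400, 600 or 800 g a.i. ha^-1. Fresh weight of aerial plant parts measured 30 days later; percentage inhibition calculated relative to water-sprayed control.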
# [6] = system: Portulaca oleracea; assay: Herbicidal activity against Portulaca oleracea assessed as inhibition of root growth at […] measured 7 days post treatment; assay type: functional; parameters: dose or concentration left out as unconfirmed; details: 168 h, read-out: GI
# [7] = system: Eleusine indica; assay: Herbicidal activity against Eleusine indica assessed as inhibition of fresh weed plant weights at 600 g ai/ha using pre-emergence treatment protocol under field trials conditions measured 30 days post soil treatment relative to untreated control; assay type: functional; details: 720 h; procedure, shortened: as §2
# [8] = system: Portulaca oleracea; assay: Herbicidal activity against Portulaca oleracea assessed as inhibition of fresh weed plant weights at 300 g ai/ha using pre-emergence treatment protocol under field trials conditions measured 30 days post soil treatment relative to untreated control; assay type: functional; details: 720 h; procedure, shortened: as §2
# [9] = system: Eleusine indica; assay: Herbicidal activity against Eleusine indica assessed as inhibition of fresh weed plant weights at 400 g ai/ha using pre-emergence treatment protocol under field trials conditions measured 30 days post soil treatment relative to untreated control; assay type: functional; details: 720 h; procedure, shortened: as §2
# [10] = system: Brassica rapa subsp. oleifera; assay: Toxicity against Brassica rapa subsp. oleifera var. JING GUAN 1 assessed as inhibition of fresh weed plant weights at 600 g ai/ha using pre-emergence treatment protocol under greenhouse conditions relative to untreated control; assay type: organism-based; details: in vivo, other; procedure, shortened: as §1
# [11] = system: Zea mays; assay: Toxicity against Zea mays var. SHEN DAN 17 (maize) assessed induction of crop injury at 800 g ai/ha using pre-emergence treatment protocol under field trials conditions measured 30 days post soil treatment; assay type: organism-based; details: in vivo, other, 720 h; procedure, shortened: as §3
# [12] = system: Zea mays; assay: Toxicity against Zea mays var. SHEN DAN 17 (maize) assessed as inhibition of fresh weed plant weights at 600 g ai/ha using pre-emergence treatment protocol under greenhouse conditions relative to untreated control; assay type: organism-based; details: in vivo, other; procedure, shortened: as §1
# [13] = system: Convolvulus arvensis; assay: Herbicidal activity against Convolvulus arvensis assessed as inhibition of fresh weed plant weights at 800 g ai/ha using pre-emergence treatment protocol under field trials conditions measured 30 days post soil treatment relative to untreated control; assay type: functional; details: 720 h; procedure, shortened: as §2
# [14] = system: Portulaca oleracea; assay: Herbicidal activity against Portulaca oleracea assessed as inhibition of fresh weed plant weights at 150 g ai/ha using pre-emergence treatment protocol under greenhouse conditions relative to untreated control; assay type: functional; procedure, shortened: as §1
# [15] = system: Eleusine indica; assay: Herbicidal activity against Eleusine indica assessed as inhibition of fresh weed plant weights at 300 g ai/ha using pre-emergence treatment protocol under field trials conditions measured 30 days post soil treatment relative to untreated control; assay type: functional; details: 720 h; procedure, shortened: as §2
compound,measurement,setting,value
Cc1nn(CC(F)(F)F)c(CS(=O)(=O)C2=NOC(C)(C)C2)c1Cl,inhibition at 150 g/ha,[1],86%
same,inhibition at 300 g/ha,[2],14%
same,inhibition at 800 g/ha,[3],100%
same,inhibition (INH),[4],12%
same,Activity,[5],0%
same,inhibition of growth,[6],63%
same,inhibition at 600 g/ha,[7],98%
same,inhibition at 300 g/ha,[8],80%
same,inhibition at 400 g/ha,[9],98%
same,inhibition (INH),[10],11%
same,Activity,[11],0%
same,inhibition (INH),[12],1%
same,inhibition at 800 g/ha,[13],40%
same,inhibition at 150 g/ha,[14],70%
same,inhibition at 300 g/ha,[15],97%
